# Results of several laboratories.
# Compare with care: the assays were run in different laboratories.
# Medium: plasma
SMILES,host,route,dose,notes,AUC(0-t)
CO[C@H]1CC[C@H](N2C(=O)CNc3ncc(-c4ccc(C(C)(C)O)nc4)nc32)CC1,human,oral,45 mg,"multiple doses, patients",2080 ng·h/mL
COc1ccc([C@@H]2CN(C(=O)[C@@H](O)CO)C[C@@]2(C)[C@@H](C)O)cc1OC1CN(c2ccc(C)cn2)C1,human,oral,30 mg,"single dose, healthy volunteers",5620 ng·h/mL
CC(C)(O)c1ccccc1-c1ccc2[nH]c(/C=C/c3ccc(C(F)(F)F)cc3)nc2c1,male human,oral,120 mg,"single dose, fasted",2820 ng·h/mL
C[C@@H](Nc1cc(F)cc(F)c1)c1cc(C(=O)N(C)C)cc2c(=O)cc(N3CCOCC3)oc12,human,oral,60 mg,"single dose, patients",1240 ng·h/mL
OC[C@H]1O[C@@H](c2ccc(Cl)c(Cc3ccc(O[C@H]4CCOC4)cc3)c2)[C@H](O)[C@@H](O)[C@@H]1O,human,oral,25 mg,single dose,4.31 µM·h
FC(F)(F)c1ccc(CNc2ccc(Cc3c[nH]c4ncc(Cl)cc34)cn2)cn1,human,oral,600 mg,"multiple doses, patients",13300 ng·h/mL
C[C@@]1(c2cc(NC(=O)c3ccc(C#N)cn3)ccc2F)C=CSC(N)=N1,human,oral,90 mg,single dose,8800 ng·h/mL
CC(C)n1cc(C#N)c2cc(-n3cc(C(=O)O)cn3)ccc21,human,oral,100 mg,"single dose, fasted, healthy volunteers",19400 ng·h/mL
Cc1nc(NC(=O)N2CCC[C@H]2C(N)=O)sc1-c1ccnc(C(C)(C)C(F)(F)F)c1,human,oral,180 mg,patients,15500 ng·h/mL
COc1cc(N2CCC(N3CCN(C)CC3)CC2)ccc1Nc1ncnc(Nc2ccccc2S(=O)(=O)C(C)C)n1,human,oral,125 mg,"multiple doses, patients",8320 ng·h/mL
CO[C@@H]1[C@H](OC(=O)N2CC(CCN3CCOCC3)C2)CC[C@]2(CO2)[C@H]1[C@@]1(C)O[C@@H]1CC=C(C)C,human,subcutaneous,3.6 mg,"single dose, healthy volunteers",10.4 ng·h/mL
COCCOc1cnc2ccn([C@H](C)c3nnc4c(F)cc(-c5cnn(C)c5)cn34)c(=O)c2c1,human,oral,100 mg,"multiple doses, once daily, patients",17300 ng·h/mL
